Test results from paper PMC2933382 (Biochemistry, 2010).
Like-named read-outs stand apart in the source and are kept apart here.

Key:
wild type AeSCP-2 [1] = target: T1, wild type AeSCP-2 (Aedes aegypti, UniProt Q86PR3); assay: Ligand competition assay with NBD-cholesterol; type: binding
T1 sequence (Q86PR3 1-110): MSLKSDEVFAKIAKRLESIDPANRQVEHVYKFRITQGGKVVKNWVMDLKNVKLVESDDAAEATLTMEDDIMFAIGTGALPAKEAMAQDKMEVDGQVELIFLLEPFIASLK

AeSCP-2 Y30A mutant [2] = target: T2, AeSCP-2 Y30A mutant (Aedes aegypti, UniProt Q86PR3, Y30A); assay: Ligand competition assay with NBD-cholesterol; type: binding
AeSCP-2 F32W mutant [3] = target: T3, AeSCP-2 F32W mutant (Aedes aegypti, UniProt Q86PR3, F32W); assay: Ligand competition assay with NBD-cholesterol; type: binding
AeSCP-2 W44A mutant = AeSCP-2 W44A mutant (Aedes aegypti, UniProt Q86PR3, W44A); assay: Ligand competition assay with NBD-cholesterol; type: binding
AeSCP-2 F105W mutant [4] = target: T4, AeSCP-2 F105W mutant (Aedes aegypti, UniProt Q86PR3, F105W); assay: Ligand competition assay with NBD-cholesterol; type: binding
AeSCP-2 [5] = target: T5, AeSCP-2 (Aedes aegypti, UniProt Q86PR3); assay: Initial ligand competition assay; type: binding; conditions: Fig. 1; NBD-cholesterol 1.25 µM, competitive ligand 0.005 to 5 µM
T5 sequence (Q86PR3 1-110): T1 sequence (Q86PR3 1-110)

wild type AeSCP-2 [6] = target: T1, wild type AeSCP-2; type: binding; conditions: 50 µM SCPI; wild type AeSCP-2 at 10 µM; Fig. 6A
Procedure, shortened: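 Intrinsic Trp (single residue, W44) fluorescence of purified recombinant native AeSCP-2, with and without SCP-2 inhibitor. Run in 100 µL of 50 mM Tris-HCl, pH 8.0, at 25 °C. Excitation at 280 nm; emission scanned 320–390 nm. Difference spectra were made by subtracting buffer and inhibitor-alone spectra.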

recombinant AeSCP-2 = conditions: radiolabelled cholesterol; cited from earlier work
[7] = within the lipid bilayer; cited from earlier work
AeSCP-2 W44E mutant [8] = target: T6, AeSCP-2 W44E mutant (Aedes aegypti, UniProt Q86PR3, W44E); assay: Ligand competition assay with NBD-cholesterol; type: binding
AeSCP-2 M90L mutant [9] = target: T7, AeSCP-2 M90L mutant (Aedes aegypti, UniProt Q86PR3, M90L); assay: Ligand competition assay with NBD-cholesterol; type: binding
AeSCP-2 wild-type = target: T8, AeSCP-2 wild-type (Aedes aegypti, UniProt Q86PR3); assay: NBD-cholesterol binding to recombinant AeSCP-2; conditions: wt; 0.5 µM NBD-cholesterol, protein 0.01 to 10 µM; mean (standard deviation)
T8 sequence (Q86PR3 1-110): T1 sequence (Q86PR3 1-110)

AeSCP-2 Y30A mutant [10] = target: T2, AeSCP-2 Y30A mutant; assay: NBD-cholesterol binding to recombinant AeSCP-2 mutant
AeSCP-2 F9W/W44F mutant [11] = target: T9, AeSCP-2 F9W/W44F mutant (Aedes aegypti, UniProt Q86PR3, F9W/W44F); assay: as above
AeSCP-2 F105A mutant = AeSCP-2 F105A mutant (Aedes aegypti, UniProt Q86PR3, F105A); assay: as above
AeSCP-2 F105W mutant [12] = target: T4, AeSCP-2 F105W mutant; assay: as above; conditions: 0.5 µM NBD-cholesterol, protein 0.01 to 10 µM, mean (standard deviation)
AeSCP-2 M90L mutant [13] = target: T7, AeSCP-2 M90L mutant; assay: as above
AeSCP-2 W44E mutant [14] = target: T6, AeSCP-2 W44E mutant; assay: as above
AeSCP-2 F32W mutant [15] = target: T3, AeSCP-2 F32W mutant; assay: as above; conditions: 0.5 µM NBD-cholesterol, protein 0.01 to 10 µM, mean (standard deviation)
AeSCP-2 F32A mutant = AeSCP-2 F32A mutant (Aedes aegypti, UniProt Q86PR3, F32A); assay: as above
Aag-2 cells = type: cell-based, Aedes aegypti; conditions: for Incorporation of [3H]cholesterol: Fig. 4; for Incorporation of [3H]palmitic acid: Fig. 5
AeSCP-2 [16] = target: T5, AeSCP-2; conditions: read-out: IC50 (suppression of NBD-cholesterol binding); cited from earlier work
[17] = tested on: wild type AeSCP-2 denatured in 6.5 M guanidine hydrochloride; assay: Intrinsic tryptophan fluorescence, denatured protein negative control; type: binding, Aedes aegypti; conditions: Fig. 6B
Procedure, shortened: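 Negative control: recombinant AeSCP-2 denatured in 6.5 M guanidine-HCl in 50 mM Tris-HCl, pH 7.4, scanned with and without inhibitor. Excitation at 280 nm; emission read 320–390 nm. Buffer and inhibitor-alone spectra were subtracted to give difference spectra.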

AeSCP-2 F9W/W44F mutant [18] = target: T9, AeSCP-2 F9W/W44F mutant; type: binding; conditions: Fig. 6C
AeSCP-2 M90L mutant [19] = target: T7, AeSCP-2 M90L mutant; type: binding; conditions: Fig. 6D

CC(C)CCC[C@@H](C)[C@H]1CC[C@H]2[C@@H]3CC=C4C[C@@H](O)CC[C@]4(C)[C@H]3CC[C@]12C [cholesterol]
EC50 (wild type AeSCP-2 [1]): 211 nM
EC50 (AeSCP-2 Y30A mutant [2]): 282 nM
EC50 (AeSCP-2 F32W mutant [3]): 447 nM
EC50 (AeSCP-2 W44A mutant): 72 nM
EC50 (AeSCP-2 F105W mutant [4]): 474 nM
Competition with NBD-cholesterol for binding to AeSCP-2 (AeSCP-2 [5]): competed with the NBD-cholesterol for binding to AeSCP-2 in a dose-dependent fashion
Effect on tryptophan intrinsic fluorescence signal (wild type AeSCP-2 [6]): does not produce a quenching
Kd (recombinant AeSCP-2): 10 nM
flip-flop rate t1/2 [7]: 1 to 2 min

CCCCCCCCCCCCCCCC(=O)O [palmitic acid]
EC50 (wild type AeSCP-2 [1]): 348 nM
EC50 (AeSCP-2 Y30A mutant [2]): 100 nM
EC50 (AeSCP-2 F32W mutant [3]): 398 nM
EC50 (AeSCP-2 W44A mutant): 127 nM
EC50 (AeSCP-2 W44E mutant [8]): 75 nM
EC50 (AeSCP-2 M90L mutant [9]): 127 nM
EC50 (AeSCP-2 F105W mutant [4]): 175 nM
Competition with NBD-cholesterol for binding to AeSCP-2 (AeSCP-2 [5]): also competed with NBD-cholesterol for binding to AeSCP-2

C[C@H](CNc1ccc([N+](=O)[O-])c2nonc12)[C@H]1CC[C@H]2[C@@H]3CC=C4C[C@@H](O)CC[C@]4(C)[C@H]3CC[C@]12C [NBD-cholesterol, 22-(N-(7-nitrobenz-2-oxa-1,3-diazol-4-yl)amino)-23,24-bisnor-5-cholen-3β-o]
Kd (AeSCP-2 wild-type): 340 nM
Fold of Kd change (AeSCP-2 Y30A mutant [10]; Y30A vs. wt): 0.73
Kd (AeSCP-2 Y30A mutant [10]; Y30A, 0.5 µM NBD-cholesterol, protein 0.01 to 10 µM, mean (standard deviation)): 250 nM
Fold of Kd change (AeSCP-2 F9W/W44F mutant [11]; F9W/W44F vs. wt): 2.68
Kd (AeSCP-2 F9W/W44F mutant [11]; F9W/W44F, 0.5 µM NBD-cholesterol, protein 0.01 to 10 µM, mean (standard deviation)): 910 nM
Fold of Kd change (AeSCP-2 F105A mutant; F105A vs. wt): 3.38
Kd (AeSCP-2 F105A mutant; F105A, 0.5 µM NBD-cholesterol, protein 0.01 to 10 µM, mean (standard deviation)): 1150 nM
Kd (AeSCP-2 F105W mutant [12]): 1320 nM
Fold of Kd change (AeSCP-2 M90L mutant [13]; M90L vs. wt): 8.09
Kd (AeSCP-2 M90L mutant [13]; M90L, 0.5 µM NBD-cholesterol, protein 0.01 to 10 µM, mean (standard deviation)): 2750 nM
Fold of Kd change (AeSCP-2 W44E mutant [14]; W44E vs. wt): 12.35
Kd (AeSCP-2 W44E mutant [14]; W44E, 0.5 µM NBD-cholesterol, protein 0.01 to 10 µM, mean (standard deviation)): 4200 nM
Kd (AeSCP-2 F32W mutant [15]): 4940 nM
Fold of Kd change (AeSCP-2 F32A mutant; F32A vs. wt): 18.71
Kd (AeSCP-2 F32A mutant; F32A, 0.5 µM NBD-cholesterol, protein 0.01 to 10 µM, mean (standard deviation)): 6360 nM

[3H]C1C([3H])[C@@]2(C)C(=CC[C@H]3[C@@H]4CC[C@H]([C@H](C)CCCC(C)C)[C@@]4(C)CC[C@@H]32)C[C@H]1O (stereo partly shown) [[^3H]cholesterol, [1,2-^3H (N)]-cholesterol]
Incorporation of [3H]cholesterol (Aag-2 cells; cells over-expressing AeSCP-2 mutants F32A, W44E, M90L, and F105A): did not increase
Incorporation of [3H]cholesterol (Aag-2 cells; cells over-expressing wild type AeSCP-2 vs. empty vector): increased significantly

Br.CC(=O)Nc1ccc(Nc2nc(-c3ccc(Cl)c(Cl)c3)cs2)cc1 [SCPI-1, N-4-{[4-(3,4-dichlorophenyl)-1,3-thiazol-2-yl]amino}phenyl)aetamide hydrobromide]
IC50 (AeSCP-2 [16]): < 400 nM

[3H]C(CCCCCC)C([3H])CCCCCCCC(=O)O (stereo not shown) [[^3H]palmitic acid, [9,10-^3H]-palmitic acid]
Incorporation of [3H]palmitic acid (Aag-2 cells; cells transfected with either empty or AeSCP-2 wild type expression vectors): no increase
Incorporation of [3H]palmitic acid (Aag-2 cells; over-expression of AeSCP-2 mutants): did not affect

Br.CC(=O)Nc1ccc(Nc2nc(-c3ccc(Cl)c(Cl)c3)cs2)cc1 [SCPI-1]
Effect on tryptophan intrinsic fluorescence signal (wild type AeSCP-2 [6]): significant decrease
Quenching of tryptophan intrinsic fluorescence, denatured protein [17]: no significant quenching
Effect on tryptophan intrinsic fluorescence (AeSCP-2 F9W/W44F mutant [18]): still quenched
Effect on tryptophan intrinsic fluorescence (AeSCP-2 M90L mutant [19]): still quenched

CC[C@H](CC[C@@H](C)[C@H]1CC[C@H]2[C@@H]3CC=C4C[C@@H](O)CC[C@]4(C)[C@H]3CC[C@]12C)C(C)C [β-sitosterol]
EC50 (wild type AeSCP-2 [1]): 142 nM
EC50 (AeSCP-2 Y30A mutant [2]): 96 nM
EC50 (AeSCP-2 F32W mutant [3]): 61 nM
EC50 (AeSCP-2 W44A mutant): 112 nM
EC50 (AeSCP-2 W44E mutant [8]): 42 nM
EC50 (AeSCP-2 M90L mutant [9]): 46 nM
EC50 (AeSCP-2 F105W mutant [4]): 83 nM
Competition with NBD-cholesterol for binding to AeSCP-2 (AeSCP-2 [5]): also competed with NBD-cholesterol for binding to AeSCP-2

COc1cccc(-n2sc3c(c2=S)-c2cc(Cl)ccc2NC3(C)C)c1 [SCPI-2, 8-chloro-2-(3-methoxyphenyl)-4,4-dimethyl-4,5-dihydroisothiazol[5,4-c]quinoline-1(2H)-thione]
Effect on tryptophan intrinsic fluorescence signal (wild type AeSCP-2 [6]): significant decrease
Quenching of tryptophan intrinsic fluorescence, denatured protein [17]: no significant quenching
Effect on tryptophan intrinsic fluorescence (AeSCP-2 F9W/W44F mutant [18]): did not affect
Effect on tryptophan intrinsic fluorescence (AeSCP-2 M90L mutant [19]): did not affect
IC50 (AeSCP-2 [16]): < 400 nM

CC(C)CCC[C@@H](C)[C@H]1CC[C@H]2C3=CC=C4C[C@@H](O)CC[C@]4(C)[C@H]3CC[C@]12C [7-dehydrocholesterol]
Competition with NBD-cholesterol for binding to AeSCP-2 (AeSCP-2 [5]): did not appear to compete
